Test results as given in ChEMBL document CHEMBL1212766, “Dose escalation study of the safety, tolerability, and pharmacokinetics of nemonoxacin (TG-873870), a novel potent broad-spectrum nonfluorinated quinolone, in healthy volunteers” (Antimicrob Agents Chemother, 2010).

How the values were obtained:
Homo sapiens [1] = assay: Toxicity in healthy human assessed as occurrence of erythema at 125 […], po; assay type: organism-based; design: route oral; details: in vivo
Homo sapiens [2] = assay: Toxicity in healthy human assessed as occurrence of contact dermatitis at 125 […], po; assay type: organism-based; design: route oral; details: in vivo
Outline: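 Randomized, double-blind, placebo-controlled single ascending oral doses in healthy volunteers (cohorts of 6 active, 2 placebo; 25–1,500 mg). After a 10-h fast, dose given with 240 ml water; fasting continued 4 h. Subjects were confined to 96 h postdose. AEs were recorded throughout dosing and at follow-up, reported as number and percentage of subjects with events per treatment.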

Homo sapiens [3] = assay: Toxicity in healthy human assessed as occurrence of pruritus at 50 […], po; assay type: organism-based; design: route oral; details: in vivo
Homo sapiens [4] = assay: Toxicity in healthy human assessed as occurrence of pruritus at 1000 […], po; assay type: organism-based; design: route oral; details: in vivo
Homo sapiens [5] = assay: Toxicity in healthy human assessed as occurrence of pruritus at 1500 […], po; assay type: organism-based; design: route oral; details: in vivo
Homo sapiens [6] = assay: Toxicity in healthy human assessed as occurrence of erythema at 50 […], po; assay type: organism-based; design: route oral; details: in vivo
Homo sapiens [7] = assay: Toxicity in healthy human assessed as occurrence of erythema at 250 […], po; assay type: organism-based; design: route oral; details: in vivo
Homo sapiens [8] = assay: Toxicity in healthy human assessed as occurrence of erythema at 500 […], po; assay type: organism-based; design: route oral; details: in vivo
Homo sapiens [9] = assay: Toxicity in healthy human assessed as occurrence of headache at 50 […], po; assay type: organism-based; design: route oral; details: in vivo
Homo sapiens [10] = assay: Toxicity in healthy human assessed as occurrence of headache at 1500 […], po; assay type: organism-based; design: route oral; details: in vivo
Homo sapiens [11] = assay: Toxicity in healthy human assessed as occurrence of oral hypoesthesia at 25 […], po; assay type: organism-based; design: route oral; details: in vivo
Homo sapiens [12] = assay: Toxicity in healthy human assessed as occurrence of oral hypoesthesia at 50 […], po; assay type: organism-based; design: route oral; details: in vivo
Homo sapiens [13] = assay: Toxicity in healthy human assessed as occurrence of oral hypoesthesia at 125 […], po; assay type: organism-based; design: route oral; details: in vivo
Homo sapiens [14] = assay: Toxicity in healthy human assessed as occurrence of oral hypoesthesia at 1000 […], po; assay type: organism-based; design: route oral; details: in vivo
Homo sapiens [15] = assay: Toxicity in healthy human assessed as occurrence of oral hypoesthesia at 1500 […], po; assay type: organism-based; design: route oral; details: in vivo
Homo sapiens [16] = assay: Toxicity in healthy human assessed as occurrence of pustular rashes at 1000 […], po; assay type: organism-based; design: route oral; details: in vivo
Homo sapiens [17] = assay: Toxicity in healthy human assessed as occurrence of nausea at 25 […], po; assay type: organism-based; design: route oral; details: in vivo
Homo sapiens [18] = assay: Toxicity in healthy human assessed as occurrence of nausea at 50 […], po; assay type: organism-based; design: route oral; details: in vivo
Homo sapiens [19] = assay: Toxicity in healthy human assessed as occurrence of nausea at 1000 […], po; assay type: organism-based; design: route oral; details: in vivo
Homo sapiens [20] = assay: Toxicity in healthy human assessed as occurrence of ear pain at 125 […], po; assay type: organism-based; design: route oral; details: in vivo
Homo sapiens [21] = assay: Toxicity in healthy human assessed as occurrence of ear pain at 500 […], po; assay type: organism-based; design: route oral; details: in vivo
[22] = Terminal phase elimination half-life in healthy human at 25 […], po administered single dose; assay type: ADME, organism-based; design: route oral; details: in vivo
Outline: (§1)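 After one fasted oral dose (six healthy subjects per cohort), plasma was sampled from 0.5 to 96 h and assayed by LC-MS/MS (LLOQ 5 ng/ml). λz came from least-squares regression on at least the last three log-concentration points, and t1/2 = 0.693/λz. Values are means (SD).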

[23] = Terminal phase elimination half-life in healthy human at 50 […], po administered single dose; assay type: ADME, organism-based; design: route oral; details: in vivo; outline: as §1
Homo sapiens [24] = assay: Clearance in healthy human at 25 […], po administered as single dose; assay type: ADME, organism-based; design: route oral; details: in vivo
Outline: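 Randomized, double-blind, placebo-controlled single ascending oral dose in fasted healthy subjects (six on drug per cohort, with 240 ml water). Plasma sampled predose through 96 h and assayed by validated LC-MS/MS over 5–5,000 ng/ml. Oral clearance (CL_o) came from noncompartmental analysis, with AUC_0-∞ from linear trapezoids plus C_last/λz. Values are means (SD).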

[25] = Clearance in healthy human assessed as recovery of unchanged drug in urine at 1500 […], po administered as single dose; assay type: ADME, organism-based; design: route oral; details: read-out: Recovered in urine
Outline: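 Healthy volunteers, six on drug per cohort, fasted 10 h and given one oral dose with 240 ml water, then fasted 4 h more. Urine was pooled over intervals from 0-2 to 72-96 h and stored at about −70°C. Drug was measured by solid-phase extraction and LC-MS/MS (LLOQ 200 ng/ml), giving the percent of dose recovered unchanged. Values are means (SD).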

Streptococcus pneumoniae [26] = assay: Ratio of fAUC to MIC90 for penicillin-resistant Streptococcus pneumoniae; assay type: functional
Outline: (§2)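 Fasted healthy adults got a single oral 500 mg dose with 240 ml water. Plasma was sampled predose to 96 h and assayed by LC-MS/MS (5–5,000 ng/ml). Cmax was read from individual profiles, and AUC0-∞ came from linear trapezoid plus extrapolation. Free fraction was measured by ultrafiltration (30,000 MWCO) of 0.5 and 6 h plasma. Free exposure was divided by the isolate MIC90.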

Staphylococcus aureus [27] = assay: Ratio of fAUC to MIC90 for methicillin-sensitive Staphylococcus aureus; assay type: functional; outline: as §2
Staphylococcus aureus [28] = assay: Ratio of fAUC to MIC90 for methicillin-resistant Staphylococcus aureus; assay type: functional; outline: as §2
Streptococcus pneumoniae [29] = assay: Ratio of fCmax to MIC90 for penicillin-sensitive Streptococcus pneumoniae; assay type: functional; outline: as §2
Streptococcus pneumoniae [30] = assay: Ratio of fCmax to MIC90 for penicillin-intermediate Streptococcus pneumoniae; assay type: functional; outline: as §2
Streptococcus pneumoniae [31] = assay: Ratio of fCmax to MIC90 for ciprofloxacin-resistant Streptococcus pneumoniae; assay type: functional; outline: as §2
Staphylococcus aureus [32] = assay: Ratio of fCmax to MIC90 for methicillin-resistant Staphylococcus aureus; assay type: functional; outline: as §2
[33] = Tmax in healthy human at 25 mg, po administered as single dose; details: in vivo
[34] = Cmax in healthy human at 125 mg, po administered as single dose; details: in vivo
[35] = Tmax in healthy human at 125 mg, po administered as single dose; details: in vivo
Homo sapiens [36] = assay: Clearance in healthy human at 250 mg, po administered as single dose; details: in vivo
Homo sapiens [37] = assay: Clearance in healthy human at 500 mg, po administered as single dose; details: in vivo
[38] = Renal clearance in healthy human at 125 mg, po administered as single dose; details: in vivo, read-out: CL_renal (converted)
Homo sapiens [39] = assay: AUC (0 to infinity) in healthy human at 1500 mg, po administered as single dose; details: in vivo
Homo sapiens [40] = assay: Terminal volume of distribution in healthy human at 50 mg, po administered as single dose; details: in vivo
Homo sapiens [41] = assay: Terminal volume of distribution in healthy human at 1000 mg, po administered as single dose; details: in vivo
[42] = Terminal phase elimination half-life in healthy human at 1000 mg, po administered single dose; details: in vivo

For `COc1c(N2C[C@@H](C)C[C@H](N)C2)ccc2c(=O)c(C(=O)O)cn(C3CC3)c12` [NEMONOXACIN], the Activity (Homo sapiens [1]) was 0%, the Activity (Homo sapiens [2]) was 33% and the Activity (Homo sapiens [3]) was 17%. The Activity (Homo sapiens [4]) was 17%, the Activity (Homo sapiens [5]) was 50% and the Activity (Homo sapiens [6]) was 0%. The Activity (Homo sapiens [7]) was 0%, the Activity (Homo sapiens [8]) was 0% and the Activity (Homo sapiens [9]) was 0%. For the same compound, the Activity (Homo sapiens [10]) was 17%, the Activity (Homo sapiens [11]) was 0% and the Activity (Homo sapiens [12]) was 0%. The Activity (Homo sapiens [13]) was 0%, the Activity (Homo sapiens [14]) was 17% and the Activity (Homo sapiens [15]) was 0%. For the same compound, the Activity (Homo sapiens [16]) was 0%, the Activity (Homo sapiens [17]) was 0% and the Activity (Homo sapiens [18]) was 0%. It also gave an Activity (Homo sapiens [19]) of 0%, an Activity (Homo sapiens [20]) of 0% and an Activity (Homo sapiens [21]) of 0%. It also gave a half-life [22] of 9.71 h, a half-life [23] of 8.49 h and a CL (Homo sapiens [24]) of 5 mL/min/kg. It also gave a dose excreted [25] of 37.6%, a Ratio (Streptococcus pneumoniae [26]) of 906 and a Ratio (Staphylococcus aureus [27]) of 227. For the same compound, the Ratio (Staphylococcus aureus [28]) was 453, the Ratio (Streptococcus pneumoniae [29]) was 191 and the Ratio (Streptococcus pneumoniae [30]) was 191. For the same compound, the Ratio (Streptococcus pneumoniae [31]) was 24, the Ratio (Staphylococcus aureus [32]) was 48 and the Tmax [33] was 0.92 h. The Cmax [34] was 1220 ng/mL, the Tmax [35] was 0.75 h and the CL (Homo sapiens [36]) was 4 mL/min/kg. For the same compound, the CL (Homo sapiens [37]) was 3.3 mL/min/kg, the CL renal [38] was 1.33 mL/min/kg and the AUC (Homo sapiens [39]) was 117.84 µg·h/mL. It also gave a Vbeta (Homo sapiens [40]) of 2.78 L/kg, a Vbeta (Homo sapiens [41]) of 5.28 L/kg and a half-life [42] of 16.4 h.
